In ChEMBL document CHEMBL4304771, “Design, synthesis and biological activity of N-(2-phenoxy)ethyl imidazo[1,2-a]pyridine-3-carboxamides as new antitubercular agents” (Eur J Med Chem, 2019):
Converted amounts (≈) assume the structure as drawn.

Key:
[1] = tested on: Mycobacterium tuberculosis; assay: Antitubercular activity against multidrug resistant Mycobacterium tuberculosis isolate 9160 assessed as parasite growth inhibition measured after 7 days incubation by microplate alamar blue assay; format: functional; details: isolate 9160, 168 h
In short: (§1)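 Strains grown to late log phase in 7H9 with 0.2% glycerol, 0.05% Tween 80 and 10% ADC. Cells washed, resuspended in PBS, filtered (8 µm) and frozen at -80 °C. Two-fold compound dilutions, 2 × 10⁵ CFU per well, 37 °C for 7 days. Tween 80 and Alamar blue then added for 16-24 h; fluorescence read at ex 530/em 590 nm. MIC = lowest concentration giving ≥90% fluorescence reduction versus mean of bacterium-only controls.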

[2] = tested on: Mycobacterium tuberculosis; assay: Antitubercular activity against multidrug resistant Mycobacterium tuberculosis isolate 11168 assessed as parasite growth inhibition measured after 7 days incubation by microplate alamar blue assay; format: functional; details: isolate 11168, 168 h; in short: as §1

Row | SMILES | MIC [1] [µg/mL] | MIC [2] [µg/mL]
1 | COc1ccc2nc(C)c(C(=O)NCCOc3ccc(N4CC5CCCCC5C4)cc3)n2c1 (stereo unspecified) | < 0.016 | < 0.016
2 | CCc1nc2ccc(Br)cn2c1C(=O)NCCOc1ccc(N2CCCCC2)cc1 | < 0.016 | < 0.016
3 | CCc1nc2ccc(Cl)cn2c1C(=O)NCc1ccc(N2CCC(c3ccc(OC(F)(F)F)cc3)CC2)cc1 [TELACEBEC] | 0.057 (≈ 0.102 µM) | < 0.016
4 | CCc1nc2ccc(Cl)cn2c1C(=O)NCCOc1ccc(Br)cc1 | 0.311 (≈ 0.736 µM) | 0.063 (≈ 0.149 µM)
5 | CCc1nc2ccc(Br)cn2c1C(=O)NCCOc1ccc(N2CCC(C(F)(F)F)CC2)cc1 | 0.13 (≈ 0.241 µM) | < 0.016
6 | CCc1nc2ccc(C)cn2c1C(=O)NCCOc1ccc(OC)cc1 | 0.394 (≈ 1.11 µM) | < 0.016
7 | CCc1nc2ccc(Br)cn2c1C(=O)NCCOc1ccc(Br)cc1 | 0.449 (≈ 0.961 µM) | 0.125 (≈ 0.268 µM)
8 | CCc1nc2ccc(C)cn2c1C(=O)NCCOc1ccc(N2CC3CCCCC3C2)cc1 (stereo unspecified) | 0.024 (≈ 0.0537 µM) | < 0.016
9 | CO[C@H]1/C=C/O[C@@]2(C)Oc3c(C)c(O)c4c(O)c(c(/C=N/N5CCN(C)CC5)c(O)c4c3C2=O)NC(=O)/C(C)=C\C=C\[C@H](C)[C@H](O)[C@@H](C)[C@@H](O)[C@@H](C)[C@H](OC(C)=O)[C@@H]1C [RIFAMPIN] | 38.6 (≈ 47 µM) | 36.9 (≈ 44.8 µM)
10 | CCc1nc2ccc(Cl)cn2c1C(=O)NCCOc1ccc(N(C)C)cc1 | 0.225 (≈ 0.582 µM) | < 0.016
11 | NNC(=O)c1ccncc1 [ISONIAZID] | > 40 | > 40
12 | O=c1nc(N2CCN(CC3CCCCC3)CC2)sc2c([N+](=O)[O-])cc(C(F)(F)F)cc12 [MACOZINONE] | 0.232 (≈ 0.508 µM) | 0.116 (≈ 0.254 µM)
13 | COc1ccc(OCCNC(=O)c2c(C3CC3)nc3ccc(C)cn23)cc1 | 0.429 (≈ 1.17 µM) | < 0.016
14 | CCc1nc2ccc(Cl)cn2c1C(=O)NCCOc1ccc(Cl)cc1 | 1 (≈ 2.64 µM) | 0.25 (≈ 0.661 µM)
15 | CCc1nc2ccc(Cl)cn2c1C(=O)NCCOc1ccc(N2CCN(c3ccc(F)cc3)CC2)cc1 | 0.016 (≈ 0.0306 µM) | < 0.016
16 | CCc1nc2ccc(Br)cn2c1C(=O)NCCOc1ccc(N2CC3CCCCC3C2)cc1 (stereo unspecified) | 0.032 (≈ 0.0626 µM) | < 0.016
17 | COc1ccc2nc(C)c(C(=O)NCCOc3ccc(Br)cc3)n2c1 | 0.5 (≈ 1.24 µM) | 0.125 (≈ 0.309 µM)
18 | COc1ccc2nc(C)c(C(=O)NCCOc3ccc(N4CCC(C(F)(F)F)CC4)cc3)n2c1 | 0.111 (≈ 0.233 µM) | < 0.016
